Sequences and labels used below:
B1: tRNA (parent)
chain: GUUCCGUUGGCGUAAUGGUAACGCGUCUCCCUCCUAAGGAGAAGACUGCGGGUUCGAGUCCCGUACGGAACG

167 variants from the RNAGym collection of RNA variant scans (doi:10.1126/science.aae0568) can be followed below.

Variants at the floor of the assay were thinned out.

Variants of B1 are the subject of this data set. The experiment in a line: yeast fitness relative to wild type (ratio to wild type); higher = fitter; tRNA-Arg(CCU), competitive growth, 37 C, YPD. Summed up:
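Changes in genotype frequencies gave Darwinian fitness relative to wild type. Frequencies were read by 100-nucleotide paired-end sequencing of gene amplicons before and after pooled Saccharomyces cerevisiae strains, carrying tRNA-Arg(CCU) gene variants at the native locus, were competed in YPD at 37°C for 24 hours in six replicates. A genotype was kept only with ≥ 100 starting reads, and estimates < 0.5 were set to 0.5.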
In the case of A15G C31U G58A, the yeast fitness was 1.03. With A15G C31A A70U, the yeast fitness is 0.639. On to A15G U28C A37C A70U, for which the yeast fitness was no more than 0.5. With A15U C27G C49A the figure was 0.518; with A15U A20C U26A C30G U35A G38C U64A, no more than 0.5; with A15G C24G A37G C49A, no more than 0.5. A15G U26G G41A G56A: the yeast fitness is no more than 0.5. In the case of A15U A42G C46G C61A, the yeast fitness was no more than 0.5.

As for A15U C29A G48C, the yeast fitness was no more than 0.5. As to A15U C22U A57C, the yeast fitness was no more than 0.5.

Regarding A15U C60A G63A, the yeast fitness is no more than 0.5. With A15G G48A C66U, the yeast fitness is 0.747. Consider A15G C24U C29U C30G U35G A70G, for which the yeast fitness was no more than 0.5. Consider A15G G67C, for which the yeast fitness was 0.706.

On to A15G G67U, for which the yeast fitness is 0.662. With A15G G67A, the yeast fitness was 0.868. Take A15G G39C C46U: the yeast fitness worked out at 0.689. With A15G G50A U54A A57C the figure was 0.583; with A15G C31G, 0.852; with A15G C31U, 0.987.

Consider A15G C27G A36U G39C A69C, for which the yeast fitness is no more than 0.5. Take A15U C24U A40U G41C U64C: the yeast fitness is 0.647. For A15U C66U the value was 0.738. For the variant A15U C66A, the yeast fitness amounted to 0.649. For the variant A15U A20G C55U G63C, the yeast fitness is no more than 0.5. For A15U A20G A43C the value was 0.593; for A15G C62G C66G, no more than 0.5. Turning to A15G C62G C66U, the yeast fitness was found to be 0.535. On to A15G G63C, for which the yeast fitness turned out to be 0.918. Take A15G U32G A40C: the yeast fitness was no more than 0.5. Take A15U C27G U28C C62G: the yeast fitness came out at 0.534. Take A15G U54G C55U A65G: the yeast fitness was no more than 0.5. For A15G C49G the value was 0.782. As to A15U C22G G25A C31U A57C U64A G68A, the yeast fitness was no more than 0.5. With A15U A21G C29U G44C C55A G56C the figure was no more than 0.5; with A15G C30G C49G A65U, no more than 0.5; with A15U A20G C46G C61A, no more than 0.5. In the case of A15G G52A G67U, the yeast fitness is no more than 0.5. Take A15U C46G C61A: the yeast fitness amounted to 0.51. With A15U C46G C55A A69U the figure was no more than 0.5; with A15U C22G C31U C46G G63A, no more than 0.5. A15G U35A: the yeast fitness amounted to 0.602. For A15G G48A, the yeast fitness was found to be 0.879. As for A15G G48C, the yeast fitness turned out to be 0.841.

Turning to A15G C66A, the yeast fitness worked out at 0.657. For A15G C66U, the yeast fitness is 0.887. For the variant A15U A65G C66A G67C, the yeast fitness is no more than 0.5. With A15G C30U C31A A36C, the yeast fitness was no more than 0.5. With A15G U32C A37G C55A, the yeast fitness is no more than 0.5. With A15U C66U A69U the figure was 0.566; with A15G G48C G51A A65C, no more than 0.5; with A15G C55G G56U G68C, no more than 0.5. As for A15U A21C C24G C29U A42C C55A, the yeast fitness is no more than 0.5. For the variant A15U C60G C66G, the yeast fitness is no more than 0.5.

Turning to A15G C30G A43U C62A, the yeast fitness was determined as 0.611.

For A15U C24A C55U U59C, the yeast fitness was 0.526.

As for A15U A43G U59C, the yeast fitness was 0.53. For A15U C27A A65C G67A A69C the value was no more than 0.5; for A15G U16A A45U, 0.642; for A15G U26A, 1.04. For A15G G23C U28A the value was no more than 0.5; for A15G C33G, 0.732. As for A15U C27G, the yeast fitness came to 0.531. For A15G G23C G38C C49U the value was no more than 0.5. For A15G U19A U28A C55A A65U, the yeast fitness was no more than 0.5. As for A15G C24G U26A G52A G67A G68C, the yeast fitness amounted to 0.561.

On to A15G C27A A43G, for which the yeast fitness is no more than 0.5. On to A15G G68A, for which the yeast fitness turned out to be 0.894. In the case of A15U A21C C24G C62G, the yeast fitness was no more than 0.5. Consider A15U A21C G23C C55A U64A A65C, for which the yeast fitness is no more than 0.5. For A15G C24G C29U, the yeast fitness is no more than 0.5. With A15G C27A the figure was 0.786. Take A15U C24G A42C C55U G68U: the yeast fitness is no more than 0.5. A15G U26G G41C A43C: the yeast fitness was no more than 0.5. Consider A15G G23C G38C G52C C66A, for which the yeast fitness is no more than 0.5. Take A15U A20C C27U: the yeast fitness amounted to 0.748. For A15G U19C A37U C49U G51A C60A, the yeast fitness is no more than 0.5. For A15G U19G A69C, the yeast fitness was 0.721. Take A15U C24U C27U C49U: the yeast fitness is no more than 0.5. With A15U C62A, the yeast fitness was 0.624. With A15G C29G C33G the figure was no more than 0.5; with A15G U35A A57G C62G, no more than 0.5; with A15G U26G C55U A69U A70C, no more than 0.5. In the case of A15U C22G C31U U32C A57C U64A G68A, the yeast fitness is no more than 0.5.

In the case of A15U C34G A69U, the yeast fitness is no more than 0.5. With A15G C62U A69C the figure was 0.829; with A15U C22G C31U C46G U54A, no more than 0.5. For A15G C29U C34G A40C the value was 0.694.

Regarding A15U A37G A42C C49G C61U, the yeast fitness is no more than 0.5. In the case of A15U A45C C46A C66U, the yeast fitness was no more than 0.5. On to A15U A42U C46G C61G, for which the yeast fitness is 0.652.

For A15U C22G C27U A36C G39C G48C G63U A70U, the yeast fitness is no more than 0.5.

For the variant A15U C29A C34U C55A, the yeast fitness is 0.519.

Consider A15G U47C, for which the yeast fitness was 0.896.

With A15G U47A, the yeast fitness worked out at 0.916.

Regarding A15G U47G, the yeast fitness amounted to 0.782. As for A15U A20U A45C A57G, the yeast fitness was no more than 0.5. Take A15U C46U C66U A69G: the yeast fitness is no more than 0.5.

Regarding A15U C24U U64C, the yeast fitness is no more than 0.5. As for A15G C24G U26A, the yeast fitness worked out at 0.656. Turning to A15U A20G U28G C33U, the yeast fitness was no more than 0.5.

As to A15G U32A G38A C49U, the yeast fitness was no more than 0.5. Take A15G C46U: the yeast fitness is 0.987.

In the case of A15G C46A, the yeast fitness came out at 0.884. With A15G G41C A43C G67A the figure was 0.535. On to A15G U19C C29U A37G, for which the yeast fitness was no more than 0.5. Take A15G C60U: the yeast fitness is 0.786. For A15U G18C C24G C46A U64C A69G, the yeast fitness was 0.513. With A15G G50A, the yeast fitness worked out at 0.929.

Regarding A15G C34U A36G, the yeast fitness worked out at 0.563. As to A15G U26G C30U A40U G52A, the yeast fitness was no more than 0.5. A15U C55U G56A C66G: the yeast fitness worked out at 0.59. For A15U C22U G39C, the yeast fitness is no more than 0.5. With A15U C29G C31G the figure was no more than 0.5.

As for A15U C22G G52A, the yeast fitness was no more than 0.5.

Consider A15U C22G G52C, for which the yeast fitness is 0.529. On to A15G C55A, for which the yeast fitness turned out to be 0.727. For A15U A43U A65C, the yeast fitness was 0.569.

With A15G U28G U53A G56A, the yeast fitness was no more than 0.5. For A15G C24G C66G G67A the value was 0.64; for A15U G18A A42U, 0.567; for A15G C30G C55A, no more than 0.5. Turning to A15G G17A A40C, the yeast fitness was no more than 0.5.

Turning to A15G G18A C46U, the yeast fitness was 0.645.

For A15G C31G U47G C49G, the yeast fitness amounted to 0.545.

For A15G C34U G41C C49U, the yeast fitness is no more than 0.5. For A15U, the yeast fitness amounted to 0.885. With A15U C27U G48C, the yeast fitness stood at 0.587. Turning to A15G U19C A37U C49U G51A U64A, the yeast fitness was no more than 0.5. Regarding A15U G18A C27A, the yeast fitness was determined as 1.03. On to A15G C31U C60A, for which the yeast fitness came out at 0.584. Turning to A15U C22G G58C G68A, the yeast fitness is no more than 0.5. For A15G G51A A70U, the yeast fitness turned out to be 0.533. Take A15U A40U G63A: the yeast fitness is no more than 0.5.

On to A15G C34U A40U, for which the yeast fitness is no more than 0.5.

In the case of A15U A43C, the yeast fitness is 0.825.

A15U A21C C24G C29U A42C G56U U59A: the yeast fitness is no more than 0.5.

With A15G G39C, the yeast fitness worked out at 0.736. Regarding A15G G23C A43G, the yeast fitness stood at 0.54. On to A15U C31U A36G, for which the yeast fitness stood at 0.568. As for A15G C61A C62G G68A, the yeast fitness was no more than 0.5. In the case of A15U C27U A65U, the yeast fitness is 0.725. With A15U C27U G48C A70U, the yeast fitness is 0.549. In the case of A15U C33U, the yeast fitness is 0.724. Take A15G G25C G48A: the yeast fitness is 0.637. As to A15G U54A G63C, the yeast fitness was found to be 0.631. As to A15U C29A C49G, the yeast fitness stood at 0.634. With A15G G44A G50C C60U A70G, the yeast fitness is no more than 0.5.

On to A15G U28G, for which the yeast fitness is 0.646. As to A15G G44C A65C, the yeast fitness is no more than 0.5. Regarding A15U C27G U28G G67C, the yeast fitness was no more than 0.5. A15G G17A C49U: the yeast fitness was 0.687.

For A15G G58A G63A G68C, the yeast fitness is no more than 0.5. In the case of A15U G17C A45U C49G A70U, the yeast fitness was 0.528. Turning to A15U A45C, the yeast fitness came to 0.803. Turning to A15U C27U G44C G58C G63C, the yeast fitness was no more than 0.5.

On to A15G C24G U26A G52A, for which the yeast fitness came to 0.589. With A15U C31G G50C G58C, the yeast fitness was determined as 0.588. With A15U A40G A42G A57U C62G C66U, the yeast fitness is no more than 0.5. Regarding A15U A43U C55U C60A, the yeast fitness was 0.69. With A15G C30A C62A, the yeast fitness was no more than 0.5. On to A15G U19A A69U, for which the yeast fitness was 0.729. With A15U C27U A36G C61U C62U the figure was no more than 0.5; with A15U A36G C55G, 0.565; with A15U C24U C27U G67A, no more than 0.5. Regarding A15G C24G U32A G41A A69U, the yeast fitness is no more than 0.5. In the case of A15U C22G C31U A57C U64A G68A, the yeast fitness is 0.553.
